Screening results from PubChem BioAssay.
This excerpt belongs to a sample that is enriched for hits.
ABCB1 block: ABCB1 efflux pump inhibitors, primary screen, cell-based, multiplex, flow cytometry, ABCG2 counter-screen; CCRF-Adr cells, JC-1 efflux; inhibition, % at 6.6 µM; 190,000 tested, 0.067% active; AID 1326, 2008; ATP-dependent translocase ABCB1 (Homo sapiens), P08183; in the data active = inhibition above about 40%;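 note: 0% = vehicle and 100% = reference inhibitor; higher value means more JC-1 retained so stronger ABCB1 efflux block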
Target sequence (P08183 whole entry, looked up): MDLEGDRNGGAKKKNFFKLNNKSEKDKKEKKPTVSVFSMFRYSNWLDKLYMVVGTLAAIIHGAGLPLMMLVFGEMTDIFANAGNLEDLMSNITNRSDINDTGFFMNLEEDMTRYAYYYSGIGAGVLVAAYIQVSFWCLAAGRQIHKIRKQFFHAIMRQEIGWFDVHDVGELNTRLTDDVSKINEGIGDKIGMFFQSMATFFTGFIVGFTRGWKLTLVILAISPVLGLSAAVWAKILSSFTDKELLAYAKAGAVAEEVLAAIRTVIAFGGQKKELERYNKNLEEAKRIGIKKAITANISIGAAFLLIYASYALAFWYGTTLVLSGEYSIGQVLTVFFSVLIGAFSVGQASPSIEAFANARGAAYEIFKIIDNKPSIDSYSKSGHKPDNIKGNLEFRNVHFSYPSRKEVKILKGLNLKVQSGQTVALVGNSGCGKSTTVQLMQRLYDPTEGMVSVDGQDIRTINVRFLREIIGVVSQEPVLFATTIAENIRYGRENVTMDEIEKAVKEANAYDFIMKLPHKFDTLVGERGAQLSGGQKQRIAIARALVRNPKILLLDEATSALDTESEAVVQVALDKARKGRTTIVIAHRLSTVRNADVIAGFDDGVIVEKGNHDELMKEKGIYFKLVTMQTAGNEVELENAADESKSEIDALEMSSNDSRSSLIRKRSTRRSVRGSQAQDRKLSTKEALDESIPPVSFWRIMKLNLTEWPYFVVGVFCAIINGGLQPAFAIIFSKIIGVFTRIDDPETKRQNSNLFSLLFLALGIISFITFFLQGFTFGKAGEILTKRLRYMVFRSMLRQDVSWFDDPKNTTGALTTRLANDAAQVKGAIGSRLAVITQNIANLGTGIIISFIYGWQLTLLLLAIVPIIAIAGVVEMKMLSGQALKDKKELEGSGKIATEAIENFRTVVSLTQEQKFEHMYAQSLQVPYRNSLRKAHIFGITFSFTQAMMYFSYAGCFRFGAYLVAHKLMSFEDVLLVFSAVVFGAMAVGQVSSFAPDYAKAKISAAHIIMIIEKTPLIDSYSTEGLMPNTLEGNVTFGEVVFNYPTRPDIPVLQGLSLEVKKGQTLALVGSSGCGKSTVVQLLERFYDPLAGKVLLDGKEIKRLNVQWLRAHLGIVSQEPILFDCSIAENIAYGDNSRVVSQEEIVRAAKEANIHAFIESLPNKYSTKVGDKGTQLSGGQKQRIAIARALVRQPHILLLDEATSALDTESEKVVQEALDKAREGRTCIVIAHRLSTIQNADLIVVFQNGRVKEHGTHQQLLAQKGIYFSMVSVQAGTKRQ
Lmaj promast: Leishmania major promastigote growth inhibition, primary screen; Leishmania major promastigotes, resazurin fluorescence viability; inhibition, % at 10 µM; 200,000 tested, 9% active;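 note: promastigotes grown with compound for 44 hours at 28 °C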
GSH fluor: compound fluorescence on glutathione beads, profiling panel, artefact control, biophysical, 488/530 nm, flow cytometry; GSH beads flow cytometry, compound fluorescence 488/530 nm; hits give high values; 190,000 tested, 0.25% active; fluorescence (KMESF) at 10 µM; in the data active = fluorescence above about 89;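 note: glutathione beads carrying GST-tagged Bcl family fusion proteins plus one bare bead set; values are compound well signal with DMSO vehicle wells as background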
Avidin fluor: green autofluorescence of compounds with avidin beads – biophysical, 488/530 nm, flow cytometry, artefact control, profiling panel; compound fluorescence 488/530 nm; hits give high values; fluorescence (KMESF) at 10 µM; 220,000 tested, 0.38% active; in the data active = fluorescence above about 47
PKD1 kinase inh: inhibitors of human PKD1 kinase, biochemical, fluorescence polarization. Serine/threonine-protein kinase D1 (Homo sapiens), Q15139. inhibition, % (concentration not given with the values). AID 797, 2007. PKD1 kinase fluorescence polarization assay. 200,000 tested, 0.056% active
ABCG2 inh: ABCG2 efflux pump inhibitors, primary screen, multiplex with ABCB1, IgMXP3 cells, flow cytometry; 190,000 tested, 0.1% active; JC-1 efflux; inhibition, % at 6.6 µM; AID 1325, 2008;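 active = inhibition above 80%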;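 note: 0% = DMSO and 100% = nicardipine control wells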
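Times: 10 min at 25 °C | Test system: Two drug-resistant human cell lines, ABCG2 and ABCB1 | Quantity: 3 million cells/mL final, two lines in 1:1 ratio | Signal: Flow cytometry, 530 nm JC-1 signal | Dosing: Compound at 6.6 µM | Controls: Nicardipine and DMSO wells | Reagent: JC-1 as fluorescent efflux pump substrate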
* hit, by the source's call; . = not tested or not shown. Cut-off read from the data, not from the text of the source, unless noted: active = inhibition above about 50%; inactive = the rest.

SMILES | ABCB1 block | Lmaj promast | GSH fluor | Avidin fluor | PKD1 kinase inh | ABCG2 inh
CCN(CC)Cc1c(O)ccc2c([N+](=O)[O-])c(C)n(-c3ccc(OC)cc3)c12 | 0.1 | 68.7* | 17 | 23 | -0.8 | 1.7
COc1ccc(/C=C/c2ccncc2)cc1 | 0.3 | 8.7 | 12 | 4 | -10.0 | 3.3
COc1cc(S(=O)(=O)NCC2CCCO2)ccc1Br (centres undefined) | 0.5 | -4.2 | 7 | 10 | -1.6 | 1.8
COc1ccc(CN(C(=O)c2oc3ccccc3c2C)C2CCS(=O)(=O)C2)cc1 (centres undefined) | 0.8 | 54.2* | 14 | 11 | -1.1 | 3.9
CC(C)c1nc2ccc(NC(=O)C3CCCCC3)cc2[nH]1 | 0.3 | 4.9 | 65 | 8 | -3.8 | 7.5
C=CCc1ccc(OCC(O)COc2ccc(CC=C)cc2OC)c(OC)c1 | 0.5 | 12.4 | 14 | 14 | 0.6 | 2.0
COc1ccc(C)cc1NC(=O)c1ccc([N+](=O)[O-])cc1[N+](=O)[O-] | 0.3 | 52.5* | 12 | 11 | -0.6 | 1.6
Cc1cccc(-n2cc(CN3CCN(Cc4nccn4C)CC3)c(-c3cccc(F)c3)n2)c1 | 4.5 | 89.7* | 18 | 7 | 7.5 | 10.3
COc1nc(N/N=C/c2ccc(-c3ccccc3[N+](=O)[O-])o2)nc(N2CCOCC2)n1 | 0.2 | 85.9* | 3 | 13 | 1.8 | 4.1
Cc1ccc(C)c(OCC(=O)NCCN(C)C)c1 | 0.6 | -3.1 | 9 | 22 | -1.4 | 0.8
N=c1n(CC(=O)c2ccc([N+](=O)[O-])cc2)c2ccccc2n1Cc1ccccc1Cl | 0.0 | 100.6* | 9 | 9 | 3.9 | -2.2
O=C1NC(c2ccccc2OC(F)F)Oc2ccccc21 (centres undefined) | -0.2 | 3.8 | 8 | 11 | -1.6 | 3.9
CC(CN1CCOCC1)C(=O)c1ccccc1 (centres undefined) | 0.2 | 7.3 | 16 | 7 | -1.1 | 0.3
O=C1c2ccccc2C(=O)N1CCCc1c[nH]c2ccc(Cl)cc12 | 1.1 | -6.3 | 18 | 13 | 1.6 | 29.3
CC(C)(C)C(=O)Nc1cccc(-c2ncon2)c1 | . | . | . | 3 | . | .
CN1CCC(OC(=O)c2ccc(Cl)cc2Cl)CC1 | 0.7 | 96.3* | 13 | 12 | 6.1 | 1.5
CC(C)(C)NC(=O)c1cccc(NC(=O)c2ccc(NC(=O)c3ccco3)cc2)c1 | -0.1 | 4.5 | 29 | 10 | -13.7 | 9.2
COc1ccc(CCNC(=O)/C(C#N)=C/c2cccc(OCc3ccccc3)c2)cc1OC | 2.1 | 99.8* | 8 | 13 | 6.0 | 20.9
COc1nc(NCc2ccco2)nc(NC2CCCCC2)n1 | 1.7 | 18.9 | 27 | 5 | 2.8 | 23.0
CC(C)Oc1cccc(C(=O)NC(=S)Nc2cccc(NC(=O)c3ccccc3Cl)c2)c1 | -0.2 | 86.4* | 10 | 8 | -12.6 | -1.8
Cc1cc(-c2nn(-c3ccccc3F)cc2CNCCc2cnc[nH]2)c(C)s1 | 4.9 | 98.0* | 19 | 6 | 5.5 | 6.3
Cc1ccc(-c2csc(NC(=O)CCNC(=O)c3ccccc3Cl)n2)cc1 | 2.4 | 83.7* | 11 | 14 | -5.4 | 45.4
CN(C)S(=O)(=O)c1cccc(NC(=O)Cn2cc(C(F)(F)F)cc(Cl)c2=O)c1 | 0.9 | -5.4 | 12 | 20 | 10.7 | 1.4
CCOC(=O)Cc1c(C)nc2c(-c3cccc(Br)c3)cnn2c1C | 0.6 | -7.7 | 11 | 7 | -8.9 | 8.6
Cc1cc2oc(=O)cc(Cn3ccnc3)c2cc1C | 0.1 | -8.5 | 273* | 8 | -0.2 | 0.9
SMILES | ABCB1 block | Lmaj promast | GSH fluor | Avidin fluor | PKD1 kinase inh | ABCG2 inh
Cc1cccc(-n2c(SCc3ccc([N+](=O)[O-])cc3)nnc2-c2c[nH]c3ccccc23)c1 | 9.5 | 21.4 | 15 | 10 | -2.4 | 23.0
COc1ccc2cc(C(=O)C3CCCN(Cc4cccc(C)n4)C3)ccc2c1 (centres undefined) | 16.4 | 86.5* | 10 | 2 | 2.7 | 9.6
CC(C)CC(=O)Nc1cccc(NC(=O)c2ccccc2Cl)c1 | 0.9 | 58.9* | 3 | 13 | -12.3 | 25.6
O=C(NCc1ccccn1)C(=O)Nc1cccc2ccccc12 | 0.5 | 2.0 | 15 | 8 | -0.2 | 4.4
Cc1cccc(NC(=S)N2CCCCCC2)c1 | 0.1 | 36.8 | 7 | 14 | -7.3 | 0.3
CC(O)CNCCNCc1c(OCc2ccccc2)ccc2ccccc12 (centres undefined) | 0.1 | 100.7* | 23 | 5 | 7.1 | 0.0
CCN1C/C(=C\c2cccc([N+](=O)[O-])c2)C(=O)/C(=C/c2cccc([N+](=O)[O-])c2)C1 | 0.8 | 100.5* | 3 | 12 | -15.6 | 8.1
CN(CCOc1ccccc1)S(=O)(=O)c1ccc2oc3ccccc3c2c1 | 1.5 | 55.5* | 29 | 60* | 6.4 | 5.3
COc1ccc(N=Cc2c(O)n(-c3cccc(C)n3)c(=O)c3ccccc23)c(OC)c1 | . | . | . | 8 | . | .
COc1ccc(NC(C)=O)cc1NC(C)C(=O)Nc1ccc(F)cc1 (centres undefined) | 0.0 | 0.6 | 12 | 15 | -7.5 | 0.6
Cc1ccc(-c2csc(NC(=O)CCNC(=O)c3ccc(Cl)cc3)n2)cc1 | -2.1 | -1.9 | 9 | 10 | -2.6 | -7.8
Cn1c(=S)[nH]c2ccccc21 | -0.1 | -5.4 | 37 | 12 | 7.2 | 33.9
CC1(C)CC(N2CCCC2)=CC(=[N+]2CCCCC2)C1 | -0.3 | 99.8* | 10 | 19 | -2.1 | -0.9
O=C(O)CN1CCc2ccccc2C1 | 0.0 | 5.0 | 10 | 8 | -2.8 | -0.5
NNc1nc2c(Cl)c(Cl)ccc2s1 | -0.7 | 99.2* | 11 | 13 | 3.0 | -3.3
CCCCC(=O)Nc1ccc(C(=O)NNC(=S)NC(=O)c2cccs2)cc1 | -0.3 | 62.4* | 14 | 15 | -4.2 | -2.0
Cc1[nH]n(-c2nc(-c3cccc([N+](=O)[O-])c3)cs2)c(=O)c1C | -0.4 | -1.7 | 10 | 3 | 3.7 | -0.8
COc1cc(/C=N/NC(=O)CN2CCCCC2)ccc1OCc1ccccc1 | 0.3 | 94.7* | 3 | 7 | -5.2 | 1.2
CCOc1cc(S(=O)(=O)NCc2ccncc2)ccc1Cl | -0.4 | 11.0 | 12 | 10 | -6.0 | -1.9
O=C(CSc1nc2c(c(=O)n1-c1ccccc1)SCC2)N1CCOCC1 | 0.3 | -0.7 | 25 | 7 | 0.5 | 1.5
Cc1cc(C)c(Nc2cc(S(=O)(=O)O)c(N)c3c2C(=O)c2ccccc2C3=O)c(C)c1 | -0.9 | -2.7 | 12 | 11 | 9.4 | -5.9
Cc1ccc(S(=O)(=O)Nc2cc(C(C(=O)OC(C)C)C(=O)C(F)(F)F)c(O)c3ccccc23)c(C)c1 (centres undefined) | -1.1 | 92.0* | 14 | 10 | -6.5 | -15.7
